Six compounds from ChEMBL document CHEMBL2046281, “Pre-steady state kinetic analysis of cyclobutyl derivatives of 2'-deoxyadenosine 5'-triphosphate as inhibitors of HIV-1 reverse transcriptase” (Bioorg Med Chem Lett, 2012) can be followed below.

The target of assay [1] is Human immunodeficiency virus type 1 reverse transcriptase (Human immunodeficiency virus 1) (UniProt Q72547). The experiment in a line: Binding affinity to wild type HIV1 reverse transcriptase assessed as compound incorporation in presence of 50 nM primer template and 10 mM MgCl2 by pre-steady state kinetics study. In a few lines: (§1)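 Pre-steady-state single-nucleotide incorporation by HIV-1 RT (wild type or K65R), 250 nM active-site enzyme, elongating a radiolabeled DNA/DNA primer-template (50 nM) that carries the primer binding site and its complementary sequence. Reactions contained 10 mM MgCl2 and varied nucleotide concentrations. kpol and Kd were derived, and incorporation efficiency was reported in s-1 µM-1.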

The target in assay [2] is Human immunodeficiency virus type 1 reverse transcriptase (Human immunodeficiency virus 1, UniProt Q72547). The experiment in a line: Binding affinity to wild type HIV1 reverse transcriptase by pre-steady state kinetics study. The method in brief: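 Pre-steady-state single-nucleotide incorporation by wild-type HIV-1 RT (250 nM active sites) into a radiolabeled DNA/DNA primer-template (50 nM) carrying the primer binding site and its complementary sequence. Reactions contained 10 mM MgCl2 and varied nucleotide concentrations. kpol and Kd were taken from the primer elongation data.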

Assay [3] deals with Human immunodeficiency virus type 1 reverse transcriptase (Human immunodeficiency virus 1), Q72547 [K65R]. The experiment in a line: Inhibition of HIV1 reverse transcriptase K65R mutant assessed as compound incorporation efficiency in presence of 50 nM primer template and 10 mM MgCl2 by pre-steady state kinetics study. The method in brief: as §1
The target of assay [4] is Human immunodeficiency virus type 1 reverse transcriptase (Human immunodeficiency virus 1, UniProt Q72547, K65R). The experiment in a line: Binding affinity to HIV1 reverse transcriptase K65R mutant by pre-steady state kinetics study. In a few lines: as §1
Assay [5] concerns Human immunodeficiency virus type 1 reverse transcriptase (Human immunodeficiency virus 1), Q72547 [K65R]. The experiment in a line: Binding affinity to HIV1 reverse transcriptase K65R mutant assessed as compound incorporation in presence of 50 nM primer template and 10 mM MgCl2 by pre-steady state kinetics study. In a few lines: as §1
The target of assay [6] is Human immunodeficiency virus type 1 reverse transcriptase (Human immunodeficiency virus 1) (UniProt Q72547). The experiment in a line: Inhibition of wild type HIV1 reverse transcriptase assessed as compound incorporation efficiency in presence of 50 nM primer template and 10 mM MgCl2 by pre-steady state kinetics study. In a few lines: as §1
Assay [7] shares this target. The experiment in a line: Discrimination index, ratio of incorporation efficiency of dATP to incorporation efficiency of compound for wild type HIV1 reverse transcriptase.
Assay [8] relates to Human immunodeficiency virus type 1 reverse transcriptase (Human immunodeficiency virus 1), Q72547 [K65R]. The experiment in a line: Discrimination index, ratio of incorporation efficiency of dATP to incorporation efficiency of compound for wild type HIV1 reverse transcriptase K65R mutant.

A word on the Kd: it is a measure of binding affinity in units of concentration.

In the case of `Nc1ncnc2c1ncn2[C@H]1C[C@@H](OCP(=O)(O)OP(=O)(O)OP(=O)(O)O)C1`, the K in assay [1] was determined as 1.3 s⁻¹; in assay [5], 0.07 s⁻¹. For the same compound, the Kd worked out at 6.5 µM in assay [2] and 4.7 µM in assay [4]. Further, the Activity in assay [3] was determined as 0.015 s⁻¹ µM⁻¹; in assay [6], 0.21 s⁻¹ µM⁻¹. The Ratio in assay [7] was 13; in assay [8] it was 41.
As for `NC1=Nc2ncnc3c2c(cn3[C@H]2C[C@@H](COP(=O)(O)OP(=O)(O)OP(=O)(O)O)C2)C=C1`, the K in assay [1] was determined as 0.16 s⁻¹. In assay [2], this compound gave a Kd of 22.4 µM. In addition, the Activity in assay [6] came out at 0.007 s⁻¹ µM⁻¹. In assay [7], the Ratio was 386.
On to `Nc1ncnc2c1ncn2[C@H]1C[C@@H](COP(=O)(O)OP(=O)(O)OP(=O)(O)O)C1`, for which, in assay [1], the K is 0.23 s⁻¹. Further, in assay [2], binding was characterised by a dissociation constant (Kd) of 20.4 µM. Besides, in assay [6], the Activity turned out to be 0.011 s⁻¹ µM⁻¹. Moreover, the Ratio in assay [7] came out at 245.
Take `Nc1ncnc2c1ncn2[C@H]1C[C@H](O)[C@@H](COP(=O)(O)OP(=O)(O)OP(=O)(O)O)O1`: the K came to 12.3 s⁻¹ in assay [1] and 4 s⁻¹ in assay [5]. For the same compound, the Kd amounted to 4.6 µM in assay [2] and 6.6 µM in assay [4]. Also, the Activity in assay [3] came out at 0.61 s⁻¹ µM⁻¹; in assay [6], 2.7 s⁻¹ µM⁻¹.
Take `Nc1ncnc2c1ncn2[C@@H]1C[C@H](COP(=O)(O)OP(=O)(O)OP(=O)(O)O)[C@H]1F`: the K in assay [1] is 0.13 s⁻¹. The compound further displayed a Kd in assay [2] of 25.5 µM. Besides, in assay [6], the Activity amounted to 0.0052 s⁻¹ µM⁻¹. For the same compound, the Ratio in assay [7] came to 519.
In the case of `C[C@H](Cn1cnc2c(N)ncnc21)OCP(=O)(O)OP(=O)(O)OP(=O)(O)O`, the K in assay [1] amounted to 0.79 s⁻¹; in assay [5] it was 0.15 s⁻¹. Besides, the Kd in assay [2] was found to be 16.5 µM; in assay [4], 29.1 µM. Further, the Activity in assay [3] stood at 0.005 s⁻¹ µM⁻¹; in assay [6], 0.048 s⁻¹ µM⁻¹. In addition, the figures for the Ratio in assay [7] and in assay [8] were 56 and 122, respectively.
